assay: Toxicity liver stage against HepG2, at 10uM; type: cell-based; set-up: test concentration 10 uM, cell line HepG2-A16-CD81EGFP; settings: human, HepG2-A16-CD81EGFP cells; read-out: INHIBITION
How it was run: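 Uninfected HepG2-A16-CD81EGFP cells, 3 × 10^3 per well, 1536-well, plated on prespotted compound at 10 μM final, parasite-free screening media added to match infected plates; puromycin 10 μM positive, DMSO 0.5% negative; run in parallel with 48 h PbLuc assay at 37 °C, 5% CO2; viability by CellTiter-Glo luminescence, normalized to controls.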

Row | Structure (SMILES) | cytotoxicity at 10 µM [%]
1 | COc1ccnc(NCc2ccccc2Cn2cccn2)n1 | -0.81
2 | CNC(=O)C(C)(C)N1CCC[C@H]1C(=O)NCCN1CCOCC1 | 3.29
3 | CC(=O)N1CCC(N2CCOC[C@H]2c2nc(-c3ccc(Cl)s3)c[nH]2)CC1 | 2.29
4 | CS(=O)(=O)NC[C@H]1Cn2c(-c3ccc4c(c3)OCCO4)cnc2CO1 | -11.1
5 | COCC1CN(Cc2ccc(OC)cc2)S(=O)(=O)c2cnccc2O1 (centres undefined) | -1.78
6 | COc1ccc(C(=O)N2CC(=O)N(C3CCC3)CC(O)C2)c(OC)c1 (centres undefined) | -0.373
7 | CCS(=O)(=O)N1CC(=O)N(Cc2ccccc2OC)CC(O)C1 (centres undefined) | -95.5
8 | COC1CN(C(=O)Cc2cccs2)CCC(=O)N(C)c2ccccc21 (centres undefined) | -11.6
9 | CC(C)CNC(=O)c1cn(-c2ccccn2)c(=O)c2ccccc12 | 0.318
10 | CC(C)(C)OC(=O)Cn1cccc(S(=O)(=O)N2CCCCCC2)c1=O | -2.28
11 | Cc1nc(C)c(CC(=O)NCc2ccc(F)cc2F)s1 | -91.9
12 | Cc1nccn1-c1ccc(=O)n(CCNC(=O)Cc2ccccc2)n1 | -4.17
13 | O=C(CN1C(=O)CCC1=O)NCc1cc(C2CC2)n(C2CCCC2)n1 | 1.74
14 | O=C(NCc1cccs1)C1CCCN(c2cc(-n3cncn3)ncn2)C1 (centres undefined) | 0.827
15 | CC(=O)N1CCCC2(CCN(Cc3ccc(Cl)c(F)c3)C2)C1 (centres undefined) | 9.58
16 | Cn1cnc(S(=O)(=O)N2CCO[C@H]3[C@H](OCC4CC4)CC[C@@H]32)c1 | 8.31
17 | Cc1cc(C(=O)N2CCc3c(CN(C)C)nn(C)c3C2)[nH]n1 | -3.25
18 | O=C(c1ccnnc1)N1CCO[C@H]2[C@H](Oc3cccnc3)CC[C@@H]21 | 8.39
19 | O=C(O)c1nnn(Cc2cccc(C(F)(F)F)c2)c1-c1ccncc1 | 1.93
20 | O=c1[nH]c2nc(NC3CC3)ncc2c(=O)n1-c1ccc(F)cc1 | -4.06
21 | O=C(NCCCn1ccnc1)C1CCC(=O)N1Cc1cccs1 (centres undefined) | -4.94
22 | CC(C)NC(=O)[C@H]1CN(Cc2ccccc2)C[C@@H]1C(=O)c1ccccc1 | 7.84
23 | Cc1noc(C)c1-c1cccc(C2CN(S(=O)(=O)N(C)C)CCO2)n1 (centres undefined) | 11.4
24 | Cc1ncccc1C(=O)N1CCC2(CCc3ccccc3C(=O)N2)C1 (centres undefined) | 4.28
25 | CCCn1nc(C)c(CN(CCN(C)C)Cc2ccccn2)c1C | -0.641
26 | CN([C@@H]1CCC[C@@H](n2ccnc2)[C@@H]1O)S(=O)(=O)c1cn(C)cn1 | 0.57
27 | CN1CCC(c2cncc(Cl)n2)CC1 | 0.752

Row | Structure (SMILES) | cytotoxicity at 10 µM [%]
28 | CCCc1cc(C(=O)N[C@@H]2CCC[C@@H](N3CCCC3)[C@@H]2O)no1 | -2.48
29 | Cc1cnc(-c2nc(O)c3c(n2)CN(C(=O)C2CCOC2)CC3)cn1 (centres undefined) | -6.76
30 | CN(C(=O)NC1CC1)C1CCN(c2ccc(Cl)cc2)CC1 | -8.39
31 | Cc1ccc(C(C)NC(=O)N2CCN(C(=O)CC(F)(F)F)CC2)o1 (centres undefined) | 43.3
32 | Cc1ccc(C)c(-n2nnnc2SCN2CCCCC2=O)c1 | -47.3
33 | Cc1ccc(O)c(CNc2cccc(CN3CCN(C)CC3)c2)n1 | -2
34 | CN(Cc1cc(Cl)c2c(c1)OCO2)Cc1cscn1 | -2.76
35 | CCOCCOC(C)C(=O)Nc1ccc2ccn(CC(=O)NC)c2c1 (centres undefined) | 2.3
36 | CCc1ccccc1CNC(=O)NCc1cnn(C)c1 | 2.14
37 | Cc1cc(C(=O)NCC2SCCc3ccccc32)no1 (centres undefined) | 3.41
38 | CC(C)OCCC(=O)NCC(c1c(F)cccc1F)N(C)C (centres undefined) | -1.19
39 | CC1CCN(Cc2ccccc2CNC(=O)C2CNC(=O)N2)CC1 (centres undefined) | 2.16
40 | CC1(C)CN(C(CNS(C)(=O)=O)c2ccc(Cl)cc2)CCO1 (centres undefined) | 9.12
41 | COc1ccc(NC(=O)N2CCC(c3noc(C)n3)CC2)cc1C | 17.2
42 | COc1ccc(Br)c(NC(=O)NCc2ncnn2C)c1 | 5.41
43 | O=C(CC1CCCC1)NCCNCc1cccc2c1OCCO2 | -0.912
44 | Cc1cc(CN2CCN(C(=O)CCc3ccco3)CC2)on1 | -2.6
45 | CC(C)c1nn(C)c(N2CCOCC2)c1CNCc1cscn1 | -3.83
46 | Cc1cnn(CC2CCCCN2C(=O)Cn2nc(C)c(Cl)c2C)c1 (centres undefined) | -6.24
47 | CCn1ccnc1CN1CCN(CCc2ccccn2)CC1C (centres undefined) | -8.74
48 | Cc1nc(C2(NC(=O)NCc3cc(C#N)ccc3F)CCCC2)no1 | -4.2
49 | COc1ccccc1-c1noc(CNc2ccc(F)cc2OCCO)n1 | -37.7
50 | CC(C)(O)CN1CCN(C(=O)C2CSc3ccccc3O2)CC1 (centres undefined) | 2.16
51 | CN(C)C(=O)N1CCN(C(=O)c2ccc(Cl)c(Cl)c2)C(C)(C)C1 | -4.71
52 | O=C1CN(CCS(=O)(=O)c2ccc(Cl)cc2)CCN1 | -9.2
53 | CN(C(=O)c1ccc(OCC(F)F)nc1)c1ccc2c(c1)CCO2 | 13.6
54 | O=C1NCCO[C@H]2CN(C(=O)Cc3cccs3)CC[C@@H]12 | -98.8

Source: ChEMBL document CHEMBL4513216, “Probing the Open Global Health Chemical Diversity Library for Multistage-Active Starting Points for Next-Generation Antimalarials” (ACS Infect Dis, 2020)
